Assay [1] can be described thus: Minimal drug concentration necessary to inhibit incorporation of [3H]thymidine in U937 Leukemia cells. The format is functional, cell-based, Homo sapiens.
The species entered for assay [2] is Mus musculus. Put plainly: Antitumor activity in mice bearing B16BL6 melanoma at a dose of 10(ug/mL); survivors for 90 days was reported. In kind it is functional. Summed up: (§1)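 B16BL6 cells were cultured as monolayers, and 10⁶ cells were injected ip on day 0 into female BDF1 mice (4-6 weeks, 8 per group). Drug in dimethylacetamide was diluted in DMA/Cremophor/water (1:5:44) and 0.1 mL given ip on days 1, 5 and 9. %ILS came from median survival of dying animals; 90-day survivors were counted; mean weight change covered days 1-10.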

The species entered for assay [3] is Mus musculus. Description: Mean body weight change between days 1 and 10. The format is functional. In outline: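 Female BDF1 mice (4-6 weeks old, 8 per group) were inoculated ip with 10⁶ B16BL6 melanoma cells on day 0. Drugs in dimethylacetamide were diluted in DMA:Cremophor:water (1:5:44) and given ip at 0.1 mL on days 1, 5 and 9 (doses per kg). Read-outs were %ILS = (T/C − 1) × 100 on median survival of dying animals only, mean body weight change from day 1 to day 10 (g/mouse), and 90-day survivors.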

The species named for assay [4] is Mus musculus. Put plainly: Antitumor activity in mice bearing B16BL6 melanoma at a dose of 5(ug/mL); survivors for 90 days was reported. The format is functional. Summed up: as §1
The species named for assay [5] is Mus musculus. Put plainly: Hematological effects in female CDF1 mice at the dose of 30mg, in red blood cells. In kind it is functional. Summed up:
(§2)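 Non-tumour-bearing female CDF1 mice, 10 per group. Drug was dissolved in DMSO, diluted in 30% DMSO/0.5% glucose, and given as a single ip dose on day 1. Blood was sampled on day 27 for WBC, platelet, RBC and MCHC measurements. Values are medians of 10 mice, with saline or vehicle controls.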

For assay [6], the species on record is Mus musculus. Put plainly: (§3) Hematological effects in female CDF1 mice at the dose of 30 mg, in white blood cells. In kind it is functional. In outline: (§4)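 Non-tumor-bearing female CDF1 mice, 10 per group. Drugs were dissolved in DMSO, diluted in 30% DMSO/0.5% glucose, and given as a single ip dose on day 1 (doses per kg). Blood was sampled on day 27 for WBC, platelet, RBC and MCHC counts. Values are medians of 10 mice.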

The species entered for assay [7] is Mus musculus. Put plainly: Hematological effects in female CDF1 mice at the dose of 30 mg, in platelet cells. In kind it is functional. Summed up: as §2
For assay [8], the species on record is Mus musculus. Description: Mean corpuscular hemoglobin concentration (MCHC). In kind it is functional. In outline:
as §2

The species named for assay [9] is Mus musculus. Put plainly: Antitumor activity in mice bearing L1210 leukemia at a dose of 30 ug / kg. In kind it is functional. In outline:
(§5)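 Female CDF1 mice, 10 per group, got 100 L1210 cells ip on day 0. Drug in DMSO was diluted with 30% DMSO in 0.5% glucose and dosed ip on days 1, 5 and 9. Long-term (60-day) survivors are given as percent of the group.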

For assay [10], the species on record is Mus musculus. Description: animal or person.
The species named for assay [11] is Mus musculus. The description is as §3. In kind it is functional. In outline:
as §2
The source holds these as a separate data set.

The species entered for assay [12] is Mus musculus. Description: (§6) Hematological effects in female CDF1 mice at the dose of […], in red blood cells.
Assay [13] has as its system L1210. Description: Antitumor activity was tested in BDF1 male mice bearing L1210 Leukemia, at the dose of 25 ug/kg; survivors for 30 days was reported. The format is functional, Mus musculus. In outline: (§7)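 Male BDF1 mice, 4-6 weeks old, 6 per group, were given 10⁵ L1210 cells ip on day 0. Drug in DMF was diluted in 30% DMSO/0.5% glucose and given ip on days 1, 5 and 9. %ILS = (T/C − 1) × 100 on median survival of dying animals only; 30-day survivors noted separately. Group weight change was taken from day 0 to the lowest-weight day.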

Assay [14] deals with L1210. Put plainly: Antitumor activity in mice bearing L1210 Leukemia at the dose of 30 ug/kg; survivors for 30 days was reported. The format is functional, Mus musculus.
Assay [15] relates to L1210. Put plainly: Antitumor activity was tested in BDF1 male mice bearing L1210 Leukemia, at the dose of 42 ug/kg; survivors for 30 days was reported. The format is functional, Mus musculus. Summed up: as §7
Assay [16] is described as follows: Hematological effects in female CDF1 mice platelet cells at the dose of 50ug/Kg, in platelets. In kind it is functional, Mus musculus. Summed up: as §2
The nature of assay [17]: Hematological effects in female CDF1 mice RBCs at the dose of 50ug/Kg, in red blood cells. The format is functional, Mus musculus, Erythrocyte. In outline: as §2
Assay [18] is described as follows: Compound was administered to non-tumor bearing female CDF1 mice to estimate Mean corpuscular hemoglobin concentration (MCHC). In kind it is functional, Mus musculus. Summed up: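 Non-tumor-bearing female CDF1 mice, 10 per group, received one ip dose on day 1 (DMSO stock diluted in 30% DMSO/0.5% glucose). Blood was sampled on day 27 for hematology, including MCHC; values are medians of 10 mice.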

Assay [19] concerns L1210. Put plainly: Antitumor activity was tested in Mice (bearing L1210 leukemia) and body weight change between days 0 and days 12 (when the animal weight was the lowest) was estimated at a dose of 70 ug/kg. In kind it is functional, Mus musculus. Summed up:
as §7

In assay [20] the test system is Mus musculus. Put plainly: Anti tumor activity was tested in mice and percent increase of life span at a dose of 42 ug/kg. The format is functional. Summed up: as §7
Assay [21] deals with L1210. Put plainly: Antitumor activity was tested in mice (bearing L1210 leukemia) and body weight change between days 0 and days 12 (when the animal weight was the lowest) was estimated at a dose of 25 ug/kg. In kind it is functional, Mus musculus. Summed up:
as §7

In assay [22] the test system is Mus musculus. Put plainly: Antitumor activity was tested in mice and percent increase of life span at a dose of 25 ug/kg was reported. The format is functional.
The test system of assay [23] is L1210. Put plainly: Antitumor activity was tested in BDF1 male mice bearing L1210 Leukemia, at the dose of 70 ug/kg; activity expressed as 30-day survivors. The format is functional, Mus musculus. In outline: as §7
For assay [24], the system named is L1210. Description: Antitumor activity was tested in Mice (bearing L1210 leukemia) and body weight change between days 0 and days 12 (when the animal weight was the lowest) was estimated at a dose of 42 ug/kg. In kind it is functional, Mus musculus. In outline:
as §7

For assay [25], the system named is Mus musculus. Put plainly: Hematological effects in female CDF1 mice at the dose of 50ug/Kg, in white blood cells. In kind it is functional. Summed up: as §2
In assay [26] the test system is Mus musculus. Put plainly: Anti tumor activity was tested in mice and percent increase of life span at a dose of 70 ug/kg. The format is functional. In outline: as §7
Assay [27] is filed under the species Mus musculus. Put plainly: Hematological effects in female CDF1 mice, in platelets. In kind it is functional. In outline: as §4
The species named for assay [28] is Mus musculus. Put plainly: Hematological effects in female CDF1 mice, in red blood cells. In kind it is functional. Summed up:
as §4

Assay [29] is filed under the species Mus musculus. Put plainly: Hematological effects in female CDF1 mice at the dose of […], in platelets. In kind it is functional. In outline:
as §4

For assay [30], the species on record is Mus musculus. The assay is described as §6. The format is functional. In outline: as §4
In assay [31] the test system is Mus musculus. Put plainly: Antitumor activity in female CDF1 mice bearing L1210 Leukemia at the dose of 30 ug/kg and survivors (60-day) was expressed. In kind it is functional. Summed up:
as §5

A word on the IC50: it is the concentration needed to halve the response being measured. Read a low IC50 as higher potency. In general, ILS refers to how much longer treated animals lived than controls.

For `CC(=O)Nc1ccc2[nH]c(C(=O)N3CC(CCl)c4c3cc(O)c3ccccc43)cc2c1` (configuration not stated), the IC50 in assay [1] was 3 nM.

On to `COc1cccc2c1C(=O)c1c(O)c3c(c(O)c1C2=O)C[C@@](O)(C(=O)CO)C[C@@H]3O[C@H]1C[C@H](N)[C@H](O)[C@H](C)O1` [DOXORUBICIN], for which the values for the No. of survivors in the assay filed under Mus musculus [2] and in the assay listed under Mus musculus [4] were 2 and 0, respectively. Moreover, the Weight in the assay listed under Mus musculus [3] worked out at 0.5 g.

For `CC(=O)Nc1ccc2oc(C(=O)Nc3ccc4[nH]c(C(=O)N5CC(CCl)c6c5cc(O)c5ccccc65)cc4c3)cc2c1` (configuration not stated), in assay [1], the 50% inhibitory concentration (IC50) amounted to 0.4 nM.

Consider `O=c1[nH]cc(F)c(=O)[nH]1` [FLUOROURACIL], for which, in the assay filed under Mus musculus [5], the RBC was 8.82 10e6 ul-1. In addition, the WBC in the assay listed under Mus musculus [6] is recorded as 12.4 10e3 ul-1. Besides, the Platelet in the assay filed under Mus musculus [7] is 1.24 10e6 ul-1. Besides, in the assay filed under Mus musculus [8], the MCHC was 35.4 g/dL.

Regarding `CCCC(=O)Nc1ccc2oc(C(=O)Nc3ccc4[nH]c(C(=O)N5CC(CCl)c6c5cc(O)c5ccccc65)cc4c3)cc2c1` (configuration not stated), the Survivors in the assay listed under Mus musculus [9] is reported as 20%. Also, the IC50 in assay [1] worked out at 0.008 nM.

As for `O=P1(N(CCCl)CCCl)NCCCO1` (configuration not stated) [CYCLOPHOSPHAMIDE ANHYDROUS], the ILS at 0.125 mg/kg in the assay filed under Mus musculus [10] was 173%. Besides, the WBC in the assay filed under Mus musculus [11] is listed as 11.22 10e3 ul-1. For the same compound, the RBC in the assay listed under Mus musculus [12] was 7.67 10e6 ul-1.

In the case of `CS(=O)(=O)OCCCCOS(C)(=O)=O` [BUSULFAN], the RBC in the assay filed under Mus musculus [5] is 8.45 10e6 ul-1. In the assay filed under Mus musculus [6], the WBC is given as 7 10e3 ul-1. In the assay listed under Mus musculus [7], the Platelet was 0.71 10e6 ul-1.

With `CC(=O)Nc1ccc2oc(C(=O)Nc3ccc4[nH]c(C(=O)N5CC6CC67C5=CC(=O)c5ccccc57)cc4c3)cc2c1` (configuration not stated), the No. of survivors in the assay on L1210 [13] was found to be 0; in the assay on L1210 [14], 60; in the assay with L1210 [15], 1; in the assay on L1210 [23], 0. Also, the Platelet in assay [16] is listed as 1.01 10e6 ul-1. Further, in [17], the RBC is reported as 7.81 10e6 ul-1. Further, the MCHC in [18] is 35.5 g/dL. Also, the Weight change in the assay on L1210 [19] was -15%; with L1210 [21], 23%; in the assay on L1210 [24], 18%. This compound displayed an ILS at 0.042 mg/kg in the assay on Mus musculus [20] of 80%. The compound also showed an increase in life span (ILS) at 0.025 mg/kg with Mus musculus [22] of 53%. Besides, the WBC in the assay with Mus musculus [25] was 13.95 10e3 ul-1. For the same compound, the ILS at 0.07 mg/kg in the assay on Mus musculus [26] was 93%. In assay [1], this compound registered an IC50 of 0.2 nM.

`C[S+](C)[O-].OC[C@H]1O[C@H](O)[C@H](O)[C@@H](O)[C@@H]1O`: in the assay listed under Mus musculus [27], the Platelet was 1.16 10e6 ul-1. The WBC in the assay listed under Mus musculus [6] was 12.85 10e3 ul-1. Also, the RBC in the assay filed under Mus musculus [28] is reported as 8.5 10e6 ul-1. In addition, the MCHC in the assay listed under Mus musculus [8] came to 34.45 g/dL.

For `CC(=O)Nc1ccc2[nH]c(/C=C/C(=O)N3CC(CCl)c4c3cc(O)c3ccccc43)cc2c1` (configuration not stated), in [1], the 50% inhibitory concentration (IC50) stood at 0.9 nM.

`CC(=O)O[C@H]1C(=O)[C@@]2(C)[C@H]([C@H](OC(=O)c3ccccc3)[C@]3(O)C[C@H](OC(=O)[C@H](O)[C@@H](NC(=O)c4ccccc4)c4ccccc4)C(C)=C1C3(C)C)[C@]1(OC(C)=O)CO[C@@H]1C[C@@H]2O` [PACLITAXEL]: the Platelet in the assay filed under Mus musculus [29] is reported as 1.04 10e6 ul-1. Besides, the WBC in the assay filed under Mus musculus [11] is given as 13.4 10e3 ul-1. In addition, in the assay listed under Mus musculus [30], the RBC was 8.33 10e6 ul-1. The compound further showed a Survivors in the assay with Mus musculus [31] of 0%. In addition, in the assay filed under Mus musculus [8], the MCHC turned out to be 36.5 g/dL.

These data come from ChEMBL document CHEMBL1133719, “Synthesis and preliminary biological evaluations of CC-1065 analogues: effects of different linkers and terminal amides on biological activity” (J Med Chem, 2000).
